Results on three molecules are retold here after ChEMBL document CHEMBL3120152, “The bat flower: a source of microtubule-destabilizing and -stabilizing compounds with synergistic antiproliferative actions” (J Nat Prod, 2013).

Activity calls are given as the source filed them. The calls are words filed in the database; no cut-off is given here.

Broadly, the IC50 is the concentration that inhibits the measured activity by half. Low values mean greater potency in that assay, high ones weaker potency in that assay. A word on the inhibition: it is the share of the control response that was lost under treatment.

Experiment [1] relates to SK-OV-3. Briefly: Cytotoxicity against human SKOV3 cells expressing MDR1 after 72 hrs by SRB assay. Conditions: SK-OV-3, 72 h. In general terms: In SRB staining, fixed cells bind dye roughly in proportion to their protein.
The target in experiment [2] is T1, Tubulin (Sus scrofa) (UniProt P02554+P02550). Briefly: Inhibition of purified pig brain tubulin polymerization at 25 uM by spectrophotometry. Summed up: (§1)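 Purified porcine brain tubulin with GTP in glycerol buffer, given vehicle or 10 or 25 μM compound. Assembly followed as turbidity, absorbance at 340 nm over time. Rate and extent of polymerization compared with vehicle.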

Experiment [3] relates to HeLa. Description: Cytotoxicity against human HeLa cells after 72 hrs by SRB assay.
Experiment [4] relates to SK-OV-3. Briefly: Resistance ratio of IC50 for human SKOV3 cells expressing MDR1 to IC50 for human SKOV3 cells. Type of experiment: functional. An outline of the steps: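 Relative resistance = SRB-assay IC50 in Pgp-overexpressing SK-OV-3/MDR-1-6/6 divided by IC50 in parental SK-OV-3. Both lines were grown in basal medium Eagle with Earle's salts, 10% FBS and 25−50 μg/mL gentamicin.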

Experiment [5] relates to HeLa. Briefly: Cell cycle arrest in human HeLa cells assessed as accumulation at G2/M phase at 5 uM by flow cytometry. Type of experiment: functional, cell-based. Summed up:
(§2)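 HeLa cells grown in basal medium Eagle with Earle's salts, 10% FBS and 25−50 μg/mL gentamicin, given vehicle or 5 μM compound. Cell cycle distribution read by flow cytometry. Mitotic spindle shape viewed by indirect immunofluorescence of tubulin.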
For orientation: In flow cytometry, cells or beads pass a laser one at a time.

For experiment [6], the system named is HeLa. Description: Cytotoxicity against human HeLa cells expressing beta3-tubulin containing alanine residue at 277 after 72 hrs by SRB assay.
In experiment [7] the test system is HeLa. Description: Resistance ratio of IC50 for human HeLa cells expressing beta3-tubulin containing alanine residue at […] to IC50 for human HeLa cells. Type of experiment: functional. An outline of the steps:
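Relative resistance = SRB-assay IC50 in WTβIII cells divided by IC50 in parental HeLa. Both lines were grown in basal medium Eagle with Earle's salts, 10% FBS and 25−50 μg/mL gentamicin.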

Experiment [8] deals with HeLa. Description: Antimitotic activity in human HeLa cells assessed as abberent multiple spindle asters at 5 uM by indirect immunofluorescence assay relative to vehicle-treated control. Type of experiment: functional, cell-based. An outline of the steps:
as §2

For experiment [9], the system named is SK-OV-3. Description: Cytotoxicity against human SKOV3 cells after 72 hrs by SRB assay. Conditions: SK-OV-3, 72 h.
In experiment [10] the target is T1, Tubulin (Sus scrofa). Description: Inhibition of purified pig brain tubulin polymerization by spectrophotometry. An outline of the steps: as §1
Experiment [11] addresses T1, Tubulin (Sus scrofa). Briefly: Displacement of colchicine from purified pig brain tubulin by fluorescence assay in presence of GTP. Summed up: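 Purified tubulin mixed with colchicine and GTP, plus a range of compound concentrations. Colchicine bound to tubulin fluoresces, so displacement is read as loss of that fluorescence. CA-4 used as positive control; 3 replicates, standard deviations.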

The target of experiment [12] is T1, Tubulin (Sus scrofa). Conditions: 2 to 3 uM.

T1 sequence (P02550 whole entry, looked up): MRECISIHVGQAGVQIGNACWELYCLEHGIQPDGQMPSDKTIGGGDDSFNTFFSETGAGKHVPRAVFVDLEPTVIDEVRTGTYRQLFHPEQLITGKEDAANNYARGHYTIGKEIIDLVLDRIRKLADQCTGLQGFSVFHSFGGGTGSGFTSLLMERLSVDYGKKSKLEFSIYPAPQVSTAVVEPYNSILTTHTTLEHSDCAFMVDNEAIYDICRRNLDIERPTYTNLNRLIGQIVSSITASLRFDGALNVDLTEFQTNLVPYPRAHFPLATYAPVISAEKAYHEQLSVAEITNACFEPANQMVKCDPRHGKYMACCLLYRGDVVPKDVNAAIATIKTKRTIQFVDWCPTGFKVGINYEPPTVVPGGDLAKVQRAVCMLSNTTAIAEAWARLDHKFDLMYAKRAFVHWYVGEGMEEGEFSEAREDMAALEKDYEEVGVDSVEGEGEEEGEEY
T1 sequence (P02554 whole entry, looked up): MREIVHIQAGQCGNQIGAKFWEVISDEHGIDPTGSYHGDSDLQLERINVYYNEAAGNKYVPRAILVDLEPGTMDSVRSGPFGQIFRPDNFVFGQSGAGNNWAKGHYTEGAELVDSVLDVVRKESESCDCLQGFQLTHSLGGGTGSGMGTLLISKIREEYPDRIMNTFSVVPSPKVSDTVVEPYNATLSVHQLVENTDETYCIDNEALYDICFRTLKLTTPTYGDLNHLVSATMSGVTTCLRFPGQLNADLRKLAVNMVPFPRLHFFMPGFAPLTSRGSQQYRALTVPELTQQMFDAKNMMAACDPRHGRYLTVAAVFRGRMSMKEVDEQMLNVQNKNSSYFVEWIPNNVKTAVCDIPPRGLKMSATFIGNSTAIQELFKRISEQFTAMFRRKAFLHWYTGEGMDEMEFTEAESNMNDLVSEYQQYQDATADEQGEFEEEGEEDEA

`COc1cc(OC)c(CCC(=O)c2ccc(OC)c(O)c2)c(OC)c1`: the IC50 with SK-OV-3 [1] came out at 2230 nM; in the experiment on HeLa [3], 581 nM; in the experiment on HeLa [6] it was 690 nM; in the experiment on SK-OV-3 [9], 812 nM. The figures for the inhibition at Tubulin (Sus scrofa) [2], at Tubulin (Sus scrofa) [10] and at Tubulin (Sus scrofa) [11] were 50%, “Dose-dependent effect” and “Dose-dependent effect”, respectively. In addition, the results for the “Ratio IC50” value in the experiment on SK-OV-3 [4] and in the experiment with HeLa [7] were 2.7 and 1.2, respectively. Further, the outcome with HeLa [5] and with HeLa [8] was Active.

`CC(=O)O[C@@H]1[C@H]2[C@H]3[C@H]([C@H](OC(C)=O)[C@H](OC(C)=O)[C@]2(C)[C@@H]2[C@@H]1[C@]1(C)C(=C[C@H]2C)OC(=O)[C@@]1(C)O)[C@]1(C)[C@H](C[C@@H]2O[C@@H]2[C@@H]1OC(C)=O)C(=O)[C@@H]3O`: the outcome with HeLa [5] and with HeLa [8] was Active.

On Tubulin (Sus scrofa) [12], `COc1ccc(/C=C\c2cc(OC)c(OC)c(OC)c2)cc1O` came in with an inhibition of 50%.
